Assay results published in ChEMBL document CHEMBL2401714, “New linezolid-like 1,2,4-oxadiazoles active against Gram-positive multiresistant pathogens” (Eur J Med Chem, 2013).
In brackets after ≈: the same amount, converted by molar mass.

Key:
[1] = tested on: Staphylococcus aureus; assay: Antibacterial activity against methicillin-resistant Staphylococcus aureus 433 assessed as growth inhibition after 18 to 24 hrs by broth microdilution method; assay type: functional
Outline: (§1)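 CLSI broth microdilution: serial 2-fold dilutions of each compound in Mueller-Hinton broth, with DMSO as solvent. An equal volume of inoculum (1 × 10⁶ CFU/mL) is added to each well holding the dilutions. MIC is the lowest concentration causing no visible turbidity. Values are expressed in […]. Clinical MRSA collection isolates 433 and F511, and reference strain Mu50.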

[2] = tested on: Staphylococcus aureus; assay: Antibacterial activity against methicillin-susceptible Staphylococcus aureus ATCC 29213 assessed as growth inhibition after 18 to 24 hrs by broth microdilution method; assay type: functional
Outline: (§2)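 CLSI broth microdilution against S. aureus isolates. Two-fold serial dilutions were made in Mueller-Hinton broth, with DMSO as the compound solvent. An equal volume of inoculum (1 × 10⁶ CFU/mL) was added to each well. MIC was taken as the lowest concentration giving no visible turbidity of the medium.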

[3] = tested on: Staphylococcus aureus; assay: Antibacterial activity against methicillin-resistant Staphylococcus aureus ATCC 700699 assessed as growth inhibition after 18 to 24 hrs by broth microdilution method; assay type: functional; outline: as §1
[4] = tested on: Staphylococcus aureus; assay: Antibacterial activity against methicillin-susceptible Staphylococcus aureus M923 assessed as growth inhibition after 18 to 24 hrs by broth microdilution method; assay type: functional; outline: as §2
[5] = tested on: Staphylococcus aureus; assay: Antibacterial activity against methicillin-resistant Staphylococcus aureus F511 assessed as growth inhibition after 18 to 24 hrs by broth microdilution method; assay type: functional; outline: as §1
[6] = tested on: HepG2; assay: Cytotoxicity against human HepG2 cells assessed as reduction of cell viability at 5 to 400 ug/ml by MTT assay; assay type: cell-based
Outline: (§3)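 Cells were exposed to increasing compound concentrations, with a DMSO solvent control. HepG2 and HaCaT were grown in DMEM, and PK15 in DMEM/M199 (1:1), all with 10% heat-inactivated fetal serum. MTT (5 mg/mL stock, 1.2 mM final) was added for 1 h 30 min at 37 °C. The reaction was stopped with 90% ethanol, cells were spun at 800 × g for 10 min, and A570 was read. Values are means ± S.E. of 3 experiments run in triplicate.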

[7] = tested on: HaCaT; assay: Cytotoxicity against human HaCaT cells assessed as cell death at 200 to 400 ug/ml by MTT assay relative to control; assay type: cell-based; outline: as §3
[8] = Cytotoxicity against porcine PK-15 cells assessed as reduction of cell viability at 5 to 400 ug/ml by MTT assay; assay type: cell-based, Sus scrofa; conditions: pig; outline: as §3
[9] = Cytotoxicity against porcine PK-15 cells assessed as reduction of cell viability at 5 ug/ml by MTT assay relative to control; assay type: cell-based, Sus scrofa; conditions: pig; outline: as §3
[10] = tested on: HepG2; assay: Cytotoxicity against human HepG2 cells assessed as reduction of cell viability at 50 ug/ml by MTT assay; assay type: cell-based; outline: as §3
[11] = Cytotoxicity against porcine PK-15 cells assessed as reduction of cell viability at 25 to 200 ug/ml by MTT assay; assay type: cell-based, Sus scrofa; conditions: pig; outline: as §3
[12] = tested on: HepG2; assay: Cytotoxicity against human HepG2 cells assessed as reduction of cell viability at 400 ug/ml by MTT assay relative to control; assay type: cell-based; outline: as §3
[13] = tested on: HaCaT; assay: Cytotoxicity against human HaCaT cells assessed as induction of cell death at => 25 ug/ml by MTT assay relative to control; assay type: cell-based; outline: as §3
[14] = tested on: HaCaT; assay: Cytotoxicity against human HaCaT cells assessed as reduction of cell viability at 5 ug/ml by MTT assay; assay type: cell-based; outline: as §3
[15] = Cytotoxicity against porcine PK-15 cells assessed as reduction of cell viability by MTT assay; assay type: cell-based, Sus scrofa; conditions: pig; outline: as §3
[16] = Cytotoxicity against porcine PK-15 cells assessed as reduction of cell viability at 200 to 400 ug/ml by MTT assay relative to control; assay type: cell-based, Sus scrofa; conditions: pig; outline: as §3
[17] = Cytotoxicity against porcine PK-15 cells assessed as reduction of cell viability at 100 ug/ml by MTT assay relative to control; assay type: cell-based, Sus scrofa; conditions: pig; outline: as §3

Row | SMILES | MIC [1] [µg/mL] | MIC [2] [µg/mL] | MIC [3] [µg/mL] | MIC [4] [µg/mL] | MIC [5] [µg/mL] | also measured
1 | CC(=O)NCC1CN(c2ccc(-c3nc(C)no3)cc2)C(=O)O1 (racemic) | 1.6 (≈ 5.06 µM) | 12.5 (≈ 39.5 µM) | 6.25 (≈ 19.8 µM) | 6.25 (≈ 19.8 µM) | 12.5 (≈ 39.5 µM) | 
2 | CC(=O)NC[C@H]1CN(c2ccc(N3CCOCC3)c(F)c2)C(=O)O1 [LINEZOLID] | 1.6 (≈ 4.74 µM) | ≤ 0.4 | 0.8 (≈ 2.37 µM) | 3.13 (≈ 9.28 µM) | 3.13 (≈ 9.28 µM) | Activity [6]: Non-toxic; Activity [7]: Toxic; Activity [8]: Non-toxic
3 | Cc1noc(-c2ccc(N3CC(Cn4ccnc4)OC3=O)cc2F)n1 (racemic) | > 50 | > 50 | > 50 | > 50 | > 50 | 
4 | CC(=O)NCC1CN(c2ccc(-c3nc(C)no3)c(F)c2)C(=O)O1 (racemic) | 1.6 (≈ 4.79 µM) | 12.5 (≈ 37.4 µM) | 6.25 (≈ 18.7 µM) | 6.25 (≈ 18.7 µM) | 12.5 (≈ 37.4 µM) | 
5 | Cc1noc(-c2ccc(N3CC(CI)OC3=O)cc2F)n1 (racemic) | 50 (≈ 124 µM) | > 50 | 50 (≈ 124 µM) | > 50 | > 50 | 
6 | Cc1noc(-c2ccc(N3CC(Cn4cncn4)OC3=O)cc2F)n1 (racemic) | > 50 | > 50 | > 50 | > 50 | > 50 | 
7 | Cc1noc(-c2ccc(N3CC(Cn4cccn4)OC3=O)cc2F)n1 (racemic) | > 50 | > 50 | > 50 | > 50 | > 50 | 
8 | CC(=S)NCC1CN(c2ccc(-c3nc(C)no3)c(F)c2)C(=O)O1 (racemic) | 0.8 (≈ 2.28 µM) | 1.6 (≈ 4.57 µM) | ≤ 0.4 | 1.6 (≈ 4.57 µM) | 1.6 (≈ 4.57 µM) | Activity [9]: < 10%; Activity [10]: Toxic; Activity [7]: > 50%; Activity [11]: Toxic; Activity [12]: 40%
9 | Cc1noc(-c2ccc(N3CC(Cn4cncn4)OC3=O)cc2)n1 (racemic) | > 50 | > 50 | > 50 | > 50 | > 50 | 
10 | Cc1noc(-c2ccc(N3CC(CI)OC3=O)cc2)n1 (racemic) | 25 (≈ 64.9 µM) | > 50 | 50 (≈ 130 µM) | > 50 | 50 (≈ 130 µM) | 
11 | CC(=S)NCC1CN(c2ccc(-c3nc(C)no3)cc2)C(=O)O1 (racemic) | 1.6 (≈ 4.81 µM) | 3.13 (≈ 9.42 µM) | ≤ 0.4 | 1.6 (≈ 4.81 µM) | 1.6 (≈ 4.81 µM) | Activity [6]: Toxic; Activity [13]: > 60%; Activity [14]: Toxic; Activity [15]: Dose-dependent effect; Activity [16]: > 90%; Activity [17]: 70%
12 | Cc1noc(-c2ccc(N3CC(Cn4cccn4)OC3=O)cc2)n1 (racemic) | > 50 | > 50 | > 50 | > 50 | > 50 | 
13 | Cc1noc(-c2ccc(N3CC(Cn4ccnc4)OC3=O)cc2)n1 (racemic) | > 50 | > 50 | > 50 | > 50 | > 50 | 
14 | Cc1noc(-c2ccc(N3CC(CN=[N+]=[N-])OC3=O)cc2)n1 (racemic) | > 50 | > 50 | > 50 | > 50 | > 50 | 
15 | Cc1noc(-c2ccc(N3CC(CN=[N+]=[N-])OC3=O)cc2F)n1 (racemic) | > 50 | > 50 | > 50 | > 50 | > 50 | 
